Compound activity as filed in PubChem.
FAS TE block – inhibitors of human fatty acid synthase thioesterase domain. recombinant FAS-TE, OMFH fluorogenic substrate, fluorescence endpoint. inhibition, % at 15 µM. P49327. 0.67% of 360,000 active;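 active = compounds whose normalised, plate-corrected inhibition of enzyme fluorescence in the single-dose primary screen is 50% or more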;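 note: 0% = DMSO with enzyme and 100% = substrate without enzyme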
Rtt109 HAT inh – blocks Candida albicans Rtt109/Vps75 acetyltransferase activity; Q5AAJ8; purified Rtt109/Vps75, ThioGlo CoA-SH fluorescence, 4 h; inhibition, % at 34.9 µM; 0.16% of 330,000 active;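 active = inhibition of at least 50% in every replicate; inconclusive = best replicate reaches 50% inhibition but some replicates fall short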
ALR inh – inhibitors of human sulfhydryl oxidase ALR; inhibition, % (no concentration beside the values); purified ALR, DTT oxidation, H2O2 HRP-luminol luminescence; AID 485317; 3.8% of 290,000 active; P55789;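 active = mean replicate inhibition above about 79%, with every replicate also reaching it, limit read from the data; inconclusive = only one of the two criteria met; inactive = mean below limit and not every replicate reaching it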
M18AAP inhibitor – PfM18AAP enzyme inhibition; 1.2% of 290,000 active; inhibition, % at 7.35 µM; AID 1822; recombinant PfM18AAP, H-Glu-NHMec fluorogenic cleavage;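 active = inhibition above the campaign mean inhibition over all tested compounds plus 3 SD, cut at about 28% in these data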;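 note: 0% = plate median of test compound wells and 100% = 2 mM ZnCl2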
HDAC3 inh – blocks human histone deacetylase 3; O15379; recombinant HDAC3, fluorogenic peptide/trypsin coupled, fluorescence; inhibition, % at 8.3 µM; 0.15% of 320,000 active; AID 2718; in the data active = inhibition above about 26%, passing the limit was not always enough; inconclusive = no clear call, values can overlap the other calls
UCH37 DUB inh – inhibitors of human deubiquitinating enzyme UCH37; Q9Y5K5; purified proteasome/UCH37, Ub-AMC cleavage fluorescence; inhibition, % (concentration not given with the values); 0.33% of 330,000 active;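 active = mean inhibition over replicate wells above about 20%, limit read from the data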;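 note: 0% = compound-free wells with enzyme and 100% = wells lacking proteasome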
Target sequence (Q9Y5K5 whole entry, looked up): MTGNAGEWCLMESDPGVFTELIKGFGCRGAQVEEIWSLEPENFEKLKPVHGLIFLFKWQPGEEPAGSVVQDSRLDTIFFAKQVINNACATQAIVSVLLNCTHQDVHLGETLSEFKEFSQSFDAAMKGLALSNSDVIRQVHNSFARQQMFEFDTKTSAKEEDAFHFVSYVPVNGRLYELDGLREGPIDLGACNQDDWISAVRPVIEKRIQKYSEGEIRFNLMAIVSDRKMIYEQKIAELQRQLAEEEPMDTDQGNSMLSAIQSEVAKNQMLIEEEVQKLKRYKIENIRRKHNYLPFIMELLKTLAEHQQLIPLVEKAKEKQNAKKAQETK
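Material: Human UCH37 enzyme supplied as purified proteasome complex | Schedule: 30 min preincubation with enzyme, 25 min cleavage at room temperature | Detection: AMC fluorescence 355/460 nm | Measure: % inhibition of Ub-AMC cleavage fluorescence | Controls: Wells without proteasome as full block, compound-free enzyme plus substrate as uninhibited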
An asterisk follows results filed as active. Most compounds without a hit are left out; they make up all but 4.6% or so of the library.

Screening Cc1cc(N2C(=O)C(O)=C(C(=O)c3cc4ccccc4o3)C2c2ccc([N+](=O)[O-])cc2)no1 (stereo unspecified) returned FAS TE block 14, Rtt109 HAT inh -7, ALR inh 98*, M18AAP inhibitor 18, HDAC3 inh 7 and UCH37 DUB inh 9.
Screening Cc1ccc(NCCC(=O)c2cccs2)cc1 returned FAS TE block 7, Rtt109 HAT inh 10, ALR inh 99*, M18AAP inhibitor 7, HDAC3 inh -2 and UCH37 DUB inh 5.
Screening COc1ccccc1-c1nnc2n1N=C(c1ccc(O)c(O)c1)CS2 returned FAS TE block -5, Rtt109 HAT inh 13, ALR inh 99*, M18AAP inhibitor 69*, HDAC3 inh 13 and UCH37 DUB inh 9.
COc1ccc(NS(=O)(=O)c2cccc(C(=O)NN=C(C)c3cccnc3)c2)cc1 was read as UCH37 DUB inh 1.
Screening Cc1ccc(/C=c2\sc3nc(-c4cccnc4)nn3c2=O)cc1 returned FAS TE block -4, Rtt109 HAT inh 4, ALR inh 91*, M18AAP inhibitor 4 and HDAC3 inh 8.
`CC(Oc1ccccc1)C(=O)N1CCC2(CC1)Oc1ccc(Cl)cc1C(=O)C21CC(c2ccccc2)=NO1` (stereo unspecified) gave ALR inh -5 and HDAC3 inh 10.
`COc1ccc(NC2CCCN(C(=O)c3ccc4nccnc4c3)C2)cc1OC` (stereo unspecified) gave FAS TE block -1, Rtt109 HAT inh 5, ALR inh 96*, M18AAP inhibitor 7, HDAC3 inh -4 and UCH37 DUB inh 3.
`C/C(=N/Nc1ccc(C(=O)O)cc1)c1ccc(O)c(O)c1O` gave FAS TE block -6, Rtt109 HAT inh -5, M18AAP inhibitor 52* and HDAC3 inh 7.
`CCc1ccc(-c2nc(CS(=O)CC(=O)NCc3ccco3)c(C)o2)cc1` (stereo unspecified) gave FAS TE block -2, Rtt109 HAT inh 11, ALR inh 99*, M18AAP inhibitor 8, HDAC3 inh -5 and UCH37 DUB inh 1.
CCOc1ccccc1NC1=C(Cl)C(=O)N(c2ccc(OC)cc2)C1=O was read as FAS TE block 22, Rtt109 HAT inh 11, ALR inh 0, M18AAP inhibitor 17, HDAC3 inh 4 and UCH37 DUB inh 3.
For Cc1[nH]c(SCC(=O)Nc2cc(C(N)=O)cc(C(N)=O)c2)nc1Cc1ccccc1 the results were FAS TE block -10, Rtt109 HAT inh 4, ALR inh 97*, HDAC3 inh -1 and UCH37 DUB inh -1.
Screening CC(=NOC(=O)CC(C)C)c1cc(-c2ccc(Cl)cc2)no1 returned UCH37 DUB inh 0.
CSc1c(SCc2ccccc2)cnn(-c2ccccc2)c1=O was read as FAS TE block 19, Rtt109 HAT inh 58*, ALR inh -3, M18AAP inhibitor -5, HDAC3 inh -3 and UCH37 DUB inh 9.
C=C(C)Cn1c(SCC(=O)NN=Cc2ccccc2)nc2ccccc2c1=O was read as UCH37 DUB inh 3.
CC(=NNC(=O)c1ccc(C)cc1C)c1ccc2c(c1)OCO2 was read as UCH37 DUB inh 2.
`Cc1ccc(Cn2ccc(=O)c(OCc3c(Cl)cccc3Cl)c2C)cc1` gave FAS TE block 20, Rtt109 HAT inh 0, ALR inh 9, M18AAP inhibitor -22, HDAC3 inh 9 and UCH37 DUB inh 25*.
`CC(=NNC(=O)C1CC1)c1ccc(OC(F)F)cc1OC(F)F` gave UCH37 DUB inh 0.
Screening COCCCNC(=S)NN=Cc1ccc(OC)c(Br)c1 returned UCH37 DUB inh 1.
